Source: PubChem BioAssay (The Scripps Research Institute Molecular Screening Center)
An excerpt weighted towards active compounds, which were near 4.5% of everything screened.
CHO parental Ca = counter-screen: ATP calcium response change in parental CHO cells. parental CHO-K1, ATP-induced calcium, Fluo-8 fluorescence. inhibition, % at 5.6 µM. hit rate 0.63% among 330,000. AID 463079;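 active = inhibition above that plate's mean sample inhibition plus 3 SD, cut at about 26% in these data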;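 also: 0% = ATP-challenged DMSO wells and 100% = DMSO wells without ATP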
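Material – parental CHO cells · Reagent – ATP stimulus · Compound – single nominal dose of 5.6 µM per compound · Detection – Fluo-8 fluorescence · Read-out basis – percent inhibition of calcium signal · Controls – ATP-challenged DMSO wells low, unchallenged DMSO wells high · Repeats – no replicates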
TAAR1 antag = antagonists of human TAAR1; Q96RJ0; CHO RD-HGA16 TAAR1, Fluo-8 calcium fluorescence, antagonist; inhibition, % at 3 µM; hit rate 1.5% among 360,000; AID 624466;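 active = inhibition above a per-plate cutoff, the mean inhibition of test compounds on that plate plus 3 SD, cut at about 49% in these data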;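 also: 0% = DMSO plus EC80 beta-PEA response and 100% = DMSO alone without agonist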
Target sequence (Q96RJ0 whole entry, looked up): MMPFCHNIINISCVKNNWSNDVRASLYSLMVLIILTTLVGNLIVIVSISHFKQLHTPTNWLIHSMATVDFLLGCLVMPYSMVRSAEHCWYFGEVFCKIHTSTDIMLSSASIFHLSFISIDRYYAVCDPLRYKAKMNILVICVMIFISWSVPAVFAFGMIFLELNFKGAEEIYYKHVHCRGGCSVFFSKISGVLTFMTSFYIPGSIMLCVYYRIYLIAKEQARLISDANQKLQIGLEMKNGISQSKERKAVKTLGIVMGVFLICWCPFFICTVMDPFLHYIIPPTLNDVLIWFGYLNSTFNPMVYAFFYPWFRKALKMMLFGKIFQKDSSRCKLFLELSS
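System: CHO RD-HGA16 cells bearing hTAAR1. Reagent: EC80 β-phenethylamine stimulus. Schedule: seeding 17-24 h prior, 75-min 37 °C, 30-min RT dye loading. Signal: Fluo-8 intracellular calcium dye fluorescence, real-time kinetic reads. Read-out: % inhibition from peak post-agonist over basal fluorescence ratio. Benchmarks: vehicle wells and EC80 agonist wells. Replicates: n of 1.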
GPR7 antagonist = human neuropeptides B/W receptor 1 antagonism; P48145; GPR7-expressing cells, fluorescence antagonist assay; inhibition, % at 4.4 µM; hit rate 1.1% among 290,000; in the data active = inhibition above about 16%, passing the limit was not always enough;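 also: cells stimulated with the agonist NPW; 0% = agonist with vehicle and 100% = vehicle without agonist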
Target sequence (P48145 whole entry, looked up): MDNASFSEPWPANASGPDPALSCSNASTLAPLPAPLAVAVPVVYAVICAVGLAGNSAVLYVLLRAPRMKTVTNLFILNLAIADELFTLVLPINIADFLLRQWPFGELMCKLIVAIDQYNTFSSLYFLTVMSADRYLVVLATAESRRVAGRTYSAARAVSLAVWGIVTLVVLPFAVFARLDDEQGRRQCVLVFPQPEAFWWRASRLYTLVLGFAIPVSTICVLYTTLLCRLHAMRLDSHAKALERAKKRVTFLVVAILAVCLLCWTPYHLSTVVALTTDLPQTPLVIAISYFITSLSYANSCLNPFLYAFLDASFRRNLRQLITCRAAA
OX1R antag-1 = antagonists of human orexin 1 receptor | inhibition, % at 5 µM | O43613 | hit rate 0.43% among 330,000 | CHO/OX1R cells, Fluo-8 calcium fluorescence, orexin A;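 active = inhibition above its plate's threshold, mean inhibition of all tested compounds on the plate plus 3 SD, cut at about 37% in these data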;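 also: 0% = orexin A challenge wells and 100% = SB-334867-A antagonist wells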
TAAR1 agonist = agonists of human TAAR1. CHO RD-HGA16 TAAR1, Fluo-8 calcium fluorescence; vehicle wells 0%, saturating PEA agonist 100%. hit rate 0.99% among 360,000. Q96RJ0. AID 624467. activation, % at 3 µM;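 active = activation above the mean activation of all test compounds in the run plus 3 SD, cut at about 38% in these data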
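test system = CHO RD-HGA16 cells carrying human TAAR1 plus Gα16 | schedule = 17-24 h seeding, 75 min 37 °C dye, 30 min RT | compound dosing = 3 µM single concentration | control set = DMSO and PEA EC100 | replicates = n 1 | signal = Fluo-8 fluorescence, 5 s baseline then 140 s kinetic read | measure = percent activation vs PEA EC100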
OX1R antag-2 = antagonists of human orexin 1 receptor (OX1R) | O43613 | OX1R-expressing cells, FRET antagonist read-out | inhibition, % at 6.6 µM | hit rate 1.8% among 330,000 | AID 485270; in the data active = inhibition mostly above about 38%, no sharp cut-off; inactive = mostly below about 40%;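 also: 0% = agonist challenge alone and 100% = reference antagonist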
Numbers without * were called inactive.

CS(=O)(=O)N1CCN(C(=O)c2cc(-c3cccnc3)nc3ccc(Cl)cc23)CC1 was read as CHO parental Ca -16, TAAR1 antag 34, GPR7 antagonist -5, OX1R antag-1 -25, TAAR1 agonist 14 and OX1R antag-2 22.
`Cc1nnsc1C(=O)NC1CCCc2c1cnn2-c1ccccc1F` (centres undefined) gave CHO parental Ca 6, TAAR1 antag 3, GPR7 antagonist -5, OX1R antag-1 -2, TAAR1 agonist 3 and OX1R antag-2 15.
O=S1(=O)N[C@H](c2ccccc2)COc2cc(Br)ccc21 was read as TAAR1 antag 14 and TAAR1 agonist 0.
For Nc1c2ccccc2nc2ccccc12 the results were CHO parental Ca -7, TAAR1 antag 1, GPR7 antagonist -15, OX1R antag-1 1, TAAR1 agonist 6 and OX1R antag-2 56.
For OCC1(Cc2ccccc2)CCN(Cc2ccc(C(F)(F)F)cc2)CC1 the results were CHO parental Ca -4, TAAR1 antag -3, GPR7 antagonist -8, OX1R antag-1 -22, TAAR1 agonist 19 and OX1R antag-2 2.
O=C(NCC(c1cccs1)N1CCOCC1)c1cc(-c2ccc(F)cc2)nc2ccccc12 (centres undefined) was read as CHO parental Ca -22, TAAR1 antag 42, GPR7 antagonist 20*, OX1R antag-1 -26, TAAR1 agonist 5 and OX1R antag-2 13.
For FC(F)(F)c1ccccc1Cc1c(-c2ccco2)nc2c3ccccc3ccn12 the results were TAAR1 antag -23 and TAAR1 agonist 5.
`CC(=O)Nc1cccc(-c2nc3ccc(NC(C)=O)cc3s2)c1` gave CHO parental Ca -11, TAAR1 antag 3, GPR7 antagonist -7, OX1R antag-1 -8, TAAR1 agonist 2 and OX1R antag-2 19.
`Cc1ccc(NC(=O)c2cnc(N3CCN(c4ccccn4)CC3)c3ccccc23)c(Br)c1` gave CHO parental Ca -5, TAAR1 antag 72*, GPR7 antagonist 26*, OX1R antag-1 -2, TAAR1 agonist 10 and OX1R antag-2 19.
For CCCCC(=O)Nc1ccc(C(=O)c2ccccc2)cc1 the results were CHO parental Ca -12, TAAR1 antag 0, GPR7 antagonist 20*, OX1R antag-1 -10, TAAR1 agonist 3 and OX1R antag-2 28.
Cc1cc(C)c(CN2CCN(C(=O)Cn3cnc(C(=O)Nc4ccc(C)c(C)c4)n3)CC2)c(C)c1 was read as CHO parental Ca 55*, TAAR1 antag 56*, OX1R antag-1 59*, TAAR1 agonist 27 and OX1R antag-2 -1.
Cc1cc(C(=O)OCC(=O)NC(=O)c2cccn2C)c2ccccc2n1 was read as CHO parental Ca 45*, TAAR1 antag -2, GPR7 antagonist -20, OX1R antag-1 -13, TAAR1 agonist 2 and OX1R antag-2 25.
For O=C(/C=C/c1ccccc1[N+](=O)[O-])N1CCN(c2ccc(F)cc2)CC1 the results were CHO parental Ca -8, TAAR1 antag 5, GPR7 antagonist -6, OX1R antag-1 -7, TAAR1 agonist 0 and OX1R antag-2 20.
COc1c([N+](=O)[O-])cc(C(=O)NNC(=O)c2ccc(C)cc2)cc1[N+](=O)[O-] was read as CHO parental Ca -18, TAAR1 antag -1, GPR7 antagonist -5, OX1R antag-1 -13, TAAR1 agonist -1 and OX1R antag-2 46*.
`COc1ccc(-c2cccc3c4c([nH]c23)[C@@H]2C[C@H]3[C@@H](C(=O)N2CC4)[C@H](C)ON3C)cc1` gave TAAR1 antag 3 and TAAR1 agonist 2.
Screening CCOC(=O)CN1C(=O)S/C(=C/C=C/c2ccc(N(C)C)cc2)C1=O returned CHO parental Ca 32*, TAAR1 antag 30, GPR7 antagonist 11, OX1R antag-1 55*, TAAR1 agonist 45* and OX1R antag-2 18.
Screening O=C(Nc1ccc(C(F)(F)F)cc1)C1CCCN1S(=O)(=O)c1cccc2cccnc12 (centres undefined) returned CHO parental Ca -23, TAAR1 antag -3, GPR7 antagonist -12, OX1R antag-1 30, TAAR1 agonist 9 and OX1R antag-2 36*.
`COc1ccc(-c2cc([N+](=O)[O-])ccc2OCC(=O)N(C)CC(=O)Nc2ccc(C)cc2)cc1` gave TAAR1 antag 10 and TAAR1 agonist 0.
For C1CCN(Cc2nnnn2CC2CCCO2)CC1 (centres undefined) the results were CHO parental Ca -1, TAAR1 antag -11, GPR7 antagonist -10, OX1R antag-1 -18, TAAR1 agonist 10 and OX1R antag-2 15.
`CC1CCN(c2cc(N(C)CCO)c([N+](=O)[O-])c3nonc23)CC1` gave CHO parental Ca -4, TAAR1 antag -15, GPR7 antagonist -8, OX1R antag-1 -13, TAAR1 agonist 1 and OX1R antag-2 39.
Screening Cc1cccc(CSC(Nc2ccc(F)cc2)=C(C#N)C#N)c1 returned CHO parental Ca 25*, TAAR1 antag 27, GPR7 antagonist 11, OX1R antag-1 5, TAAR1 agonist 7 and OX1R antag-2 29.
`Cc1ccc(/C=C/C(=O)c2ccccc2O)cc1` gave CHO parental Ca -16, TAAR1 antag 2, GPR7 antagonist 8, OX1R antag-1 -20, TAAR1 agonist -2 and OX1R antag-2 16.
CC(C)CN(C(=O)COC(=O)c1ccccc1NCc1ccco1)c1c(N)n(Cc2ccccc2)c(=O)[nH]c1=O was read as CHO parental Ca -19, TAAR1 antag -1, OX1R antag-1 13, TAAR1 agonist 1 and OX1R antag-2 75*.
`Cc1ccc(N2CC(C(=O)N3CCN(Cc4ccc5c(c4)OCO5)CC3)CC2=O)cc1` (centres undefined) gave CHO parental Ca -15, TAAR1 antag 13, GPR7 antagonist -10, OX1R antag-1 -29, TAAR1 agonist -2 and OX1R antag-2 20.
`OC1(c2cccc(C(F)(F)F)c2)CCN(c2ncnc3c2[nH]c2ccccc23)CC1` gave CHO parental Ca 2, TAAR1 antag 56*, GPR7 antagonist 2, OX1R antag-1 14, TAAR1 agonist 23 and OX1R antag-2 40.
For O=c1[nH]c2cccc(F)c2n2cccc12 the results were CHO parental Ca 1, TAAR1 antag -17, GPR7 antagonist -16, OX1R antag-1 -2, TAAR1 agonist 6 and OX1R antag-2 10.
Screening COc1cc(/C=C/C(=O)OCC(=O)N2c3ccccc3NC(=O)C2(C)C)cc(OC)c1OC returned CHO parental Ca -8, TAAR1 antag 64*, OX1R antag-1 12, TAAR1 agonist 27 and OX1R antag-2 39*.
Screening CCOC(=O)C1CCN(C(=O)COC(=O)c2ccc([N+](=O)[O-])o2)CC1 returned CHO parental Ca -6, TAAR1 antag -3, OX1R antag-1 -14, TAAR1 agonist 1 and OX1R antag-2 33*.
`CC(C)c1csc(CN2CCC(C(=O)Nc3cccc(-c4ccco4)c3)CC2)n1` gave TAAR1 antag -13 and TAAR1 agonist -1.
For CCc1cc2c(=O)[nH]c(Cc3ccccc3)nc2s1 the results were CHO parental Ca 43*, TAAR1 antag 3, GPR7 antagonist -17, OX1R antag-1 -9, TAAR1 agonist 14 and OX1R antag-2 24.
